Assay outcomes as filed in PubChem BioAssay.
Rev-RRE block: inhibitors of HIV-1 Rev-RRE RNA interaction. P05866. Rev peptide-RRE RNA binding, FRET. inhibition, % at 8 µM. 97,000 tested, 0.79% active. AID 704;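 active = inhibition above the screen-wide mean plus 3 SD, cut at about 35% in these data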;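 also: 0% = median DMSO wells and 100% = median Neomycin B control wells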
Target sequence (P05866 whole entry, looked up): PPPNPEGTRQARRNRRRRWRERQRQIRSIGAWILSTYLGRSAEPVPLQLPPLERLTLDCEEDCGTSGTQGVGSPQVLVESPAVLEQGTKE
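Assay system: labelled RRE RNA duplex and labelled Rev peptide / Medium: HEPES pH 7.5 salt buffer with EDTA / Reagent: labelled Rev peptide / Schedule: 5 + 15 min at 25 °C / Signal: FRET, excitation 480 nm, emission 540 nm donor and 671 nm acceptor / Benchmarks: DMSO and neomycin B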
ERa coact pot: ER-alpha (human) coactivator binding potentiation. P03372. TR-FRET ERalpha-LBD/SRC-Cy5 coactivator binding, 2 h; 100 = basal binding, no effect. coactivator binding (% of control), % at 25.6 µM. 86,000 tested, 1.3% active. AID 639; in the data active = activity above about 200%;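 also: binding measured in presence of low estradiol as agonist stimulus; 0% = peptide alone without receptor and 100% = receptor with peptide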
ERa coact inh: blocks coactivator binding to human estrogen receptor alpha; TR-FRET ER-alpha LBD / SRC-1 peptide, estradiol-bound; inhibition, % at 25.6 µM; 86,000 tested, 1.7% active; in the data active = inhibition above about 50%;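 also: 0% = receptor plus peptide control and 100% = peptide only without receptor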
sEH act: activators of human soluble epoxide hydrolase | P34913 | purified human sEH enzymatic activity, activator screen | activation, % at 2 µM | 91,000 tested, 0.04% active; in the data active = activation above about 37%
ERb SRC1 inh: blocks coactivator binding to human estrogen receptor beta. inhibition, % at 25.6 µM. AID 633. 86,000 tested, 1.3% active. Q92731. TR-FRET ER-beta LBD / SRC1-Cy5 peptide binding; receptor agonist-loaded with 1 µM estradiol;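 active = compounds whose percent inhibition of the receptor-coactivator binding signal exceeds about 50% in the single-dose screen, limit read from the data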;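 also: 0% = receptor plus peptide wells without compound and 100% = peptide-only wells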
sEH inh: inhibitors of human soluble epoxide hydrolase; P34913; recombinant human sEH enzymatic activity assay; inhibition, % at 2 µM; 91,000 tested, 0.34% active; AID 707; in the data active = inhibition above about 80%
An asterisk follows results filed as active; . = no result shown; [ ] = remark or other dose. Rows were chosen to be rich in hits. Some 3.5% of all compounds tested hit in one or more screens of this group.

SMILES	Rev-RRE block	ERa coact pot	ERa coact inh	sEH act	ERb SRC1 inh	sEH inh
CCOC(=O)N1CCN(C(=O)c2ccc3c(=O)n(CCC4=CCCCC4)c(=S)[nH]c3c2)CC1	-3	208*	26	-26	31	26
N#C/C(=C/c1ccc(N2CCCCCC2)o1)c1ccc(Cl)cc1	97*[fluorescence artefact?]	90	-3	-6	1	6
O=C(Nc1cc(C(F)(F)F)ccc1N1CCOCC1)c1ccc2ccccc2n1	24	111	-5	6	-11	-8
O=C(CSc1nnc2scc(-c3ccc(Cl)cc3)n12)NCc1ccc2c(c1)OCO2	4	213*	16	4	0	-7
O=C(CSc1nc2ccccc2s1)NC(=O)NCc1ccco1	9	141	14	-2	21	3
O=C(Nc1ccc(C2CCCCC2)cc1)C1CCN(c2ncccn2)CC1	.	234*[fluorescence artefact?]	55*	.	30	.
C=CCNc1sc(C(=O)c2ccc(C)cc2)c(N)c1C#N	8	86	5	3	16	-3
COc1ccc(-c2nc3c(c(=O)[nH]c(=O)n3Cc3ccccc3)n2C)cc1	4	270*[fluorescence artefact?]	35	2	41	0
O=C(CCCCCN1C(=O)CCC1=O)NCc1ccccc1	3	112	-7	-6	-4	0
COc1ccc(C(=O)CCN2CCCCCC2)cc1	5	.	.	1	.	3
CCOc1ccc(N2CC(C(=O)NCCc3ccc(OC)c(OC)c3)CC2=O)cc1 (configuration not stated)	-6	121	-4	1	4	3
O=C(Nc1ccncc1)C1c2ccccc2Oc2ccccc21	3	102	98*[fluorescence artefact?]	1	9	-2
CCOc1ccc(C(=O)Nc2cc(C)c3c(=O)oc4ccccc4c3n2)cc1	12	315*[fluorescence artefact?]	33	2	25	1
CC(=O)NC(=S)Nc1ccc(NC(=O)COc2ccc(Cl)cc2Cl)cc1	-3	.	.	-82	.	82*
CCOC(=O)c1cccc(NC(=O)c2cccs2)c1	3	114	-3	5	79*	-7
O=C(Nc1ccc(Cl)c(Cl)c1)N1CCSCC1	0	102	-12	-82	-7	82*
O=C(Nc1nc(-c2ccccc2)cs1)C1CCCN(S(=O)(=O)c2ccccc2)C1 (configuration not stated)	9	109	-3	2	-1	1
CCN(CC)C(=O)COc1cccc2ccccc12	.	78	12	.	12	.
COCC(C)n1c(C)cc(C(=O)COC(=O)c2c(NC(C)=O)sc(C)c2C)c1C (configuration not stated)	.	542*[fluorescence artefact?]	23	.	31	.
COCCn1c(=O)[nH]c2cc(C(=O)NCc3ccccc3)ccc2c1=O	5	102	-2	-7	-13	4
O=C(Nc1ccc2oc(-c3cccnc3)nc2c1)c1ccc(Br)o1	-1	206*[fluorescence artefact?]	69*[fluorescence artefact?]	-32	38	34
CCNc1ccc(Br)cc(C(=O)/C=C/c2ccc(Cl)cc2Cl)c1=O	79*[fluorescence artefact?]	101	85*[fluorescence artefact?]	-4	76*[fluorescence artefact?]	4
CCCOCC1CC2(SC(=Nc3ccc(C)cc3)NC2=O)C(=O)O1 (configuration not stated)	3	106	-6	14	69*[fluorescence artefact?]	-15
Cc1ccc(/C(C#N)=C\c2cn(C)c3ccccc23)cc1	19	99	-10	5	-20	-2
COc1ccc(CCC(=O)NCc2ccco2)cc1	4	212*[fluorescence artefact?]	58*[fluorescence artefact?]	4	49	-3
SMILES	Rev-RRE block	ERa coact pot	ERa coact inh	sEH act	ERb SRC1 inh	sEH inh
Brc1ccc(-c2nn3c(Cc4ccccc4)nnc3s2)o1	8	99	-3	2	-6	-2
CCCCNC(=O)NNC(=O)c1ccoc1C	4	.	.	7	.	-5
Cn1c(=O)c(=O)n(C)c2cc(S(=O)(=O)CCC(=O)N3CCOCC3)ccc21	8	113	-2	6	-6	-6
CN(C)c1ccc(-c2nn3c(-c4ccc(Cl)cc4Cl)nnc3s2)cc1	.	51	85*[fluorescence artefact?]	.	64*[fluorescence artefact?]	.
O=C(Cc1cccs1)Nc1nncs1	2	64	39	7	56*	-9
COc1ccccc1C1NC(=O)NC(C)=C1C(C)=O (configuration not stated)	4	117	-3	8	-4	-10
COc1cc(O)oc1C=Nc1ccc(Oc2ccccc2)cc1	5	.	.	-4	.	5
Nc1ncnc2oc(-c3ccco3)c(-c3ccco3)c12	10	13	94*[fluorescence artefact?]	-2	88*[fluorescence artefact?]	2
O=C(Nc1ccc(N2CCCC2)c(Cl)c1)c1ccc(Br)o1	19	97	6	-15	7	14
Cc1ccc(-n2nnnc2SCC(N)=O)c(C)c1	5	103	21	15	-5	-16
CC(=O)Nc1ccc(OC(F)(F)C(F)F)c(NC(C)=O)c1	3	.	.	-1	.	0
COc1ccc(C(C(=O)NC2CCCCC2)N(C(=O)c2sc(C)nc2C)c2ccccc2C)cc1 (configuration not stated)	-5	.	.	2	.	0
Cc1ccc2nc(/C(C#N)=C\c3ccc(N4CCOCC4)o3)[nH]c2c1	135*[fluorescence artefact?]	77	-1	-31	3	31
CCC(=O)Nc1nonc1-c1nc2ccccc2n1Cc1ccccc1	20	113	19	7	3	-2
COc1ccc(NC(=O)c2cc(CN3C(=O)c4ccccc4C3=O)ccc2OC)cn1	4	96	83*[fluorescence artefact?]	26	47	-26
CN1CCc2nc(NC(=O)c3cccc(OC(F)F)c3)sc2C1	65*	116	-2	-2	-6	4
COc1ccc(OCCCN2CCCC(C)C2)cc1 (configuration not stated)	9	124	-8	6	-2	-8
COc1ccc(NC(=O)Cn2nnc(-c3ccccc3F)n2)cc1Cl	9	101	9	-31	6	31
O=C(CSc1cccc(C(F)(F)F)c1)NC(=O)NCc1ccco1	.	76	53*	.	29	.
CC1CCN(C(=O)c2cccc(S(=O)(=O)N3CCCCC3)c2)CC1	.	94	1	.	-2	.
CN(C)C(=O)c1ccccc1Sc1cc(Cl)ccc1Cl	9	.	.	3	.	-2
Cc1cc(C)c2c(n1)nn1c(N3CCN(c4ccccc4C)CC3)cc(C)nc21	13	402*[fluorescence artefact?]	2	18	17	-16
Cc1nnc(NC(=O)CSc2nc3c(c(=O)n2CCc2ccccc2)SC(C)C3)s1 (configuration not stated)	.	83	69*	.	17	.
COc1ccc(-c2noc(CCC(=O)N3CCC(C)CC3)n2)cc1	7	95	7	2	-10	-3
Cn1nc(C(C)(C)C)cc1C(=O)NCc1ccc(N2CCCC2=O)cc1	.	112	2	.	-5	.
